# Shown are actives, neighbours in structure and some others; about 3.6% of the full set was active somewhere.
# pPAFAH inh: pPAFAH (human) enzyme inhibition; recombinant pPAFAH, FP-rhodamine probe fluorescence polarization; inhibition, % at 3.39 µM; 330,000 compounds, 1.5% hits;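 active = inhibition above the mean inhibition across the screen plus 3 SD, cut at about 25% in these data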;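 also: inhibitors block binding of the rhodamine activity-based probe so polarization drops; 0% = enzyme with DMSO and 100% = wells lacking pPAFAH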
# IMP-1 inhibitor: inhibitors of Pseudomonas aeruginosa IMP-1 metallo-beta-lactamase | purified IMP-1, nitrocefin hydrolysis, epi-absorbance fluorescence | inhibition, % at 5.6 µM | 290,000 compounds, 0.45% hits | AID 1556;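 active = inhibition above the mean plus 3 SD of all compounds in the same screening run, cut at about 4.5% in these data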;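 also: 0% = IMP-1 with DMSO and 100% = DMSO wells lacking enzyme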
#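 Assay system: purified IMP-1; Quantity: IMP-1 0.2 nM before substrate addition; Medium: HEPES buffer pH 7.1 with ZnSO4 and Brij 35; Incubation: 15 min enzyme–compound preincubation, then 25 min nitrocefin reaction, 25 °C; Signal: fluorescence quenching readout, ex 480/em 530 nm; Controls: DMSO with and without IMP-1; Repeats: singlicate testing.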
# PAFAH2 inh: PAFAH2 (human) inhibition. recombinant PAFAH2, FP-rhodamine activity probe, fluorescence polarization. inhibition, % at 3.39 µM. 340,000 compounds, 0.99% hits. Q99487. AID 492956;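 active = inhibition above the mean over all tested compounds plus 3 SD, cut at about 30% in these data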;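 also: inhibitors block probe labeling of enzyme so polarization drops; 0% = enzyme with DMSO and 100% = wells lacking PAFAH2 protein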
# VIM-2 inh: inhibitors of Pseudomonas aeruginosa VIM-2 metallo-beta-lactamase. AID 1527. purified VIM-2, nitrocefin hydrolysis, epi-absorbance fluorescence. inhibition, % at 5.6 µM. 290,000 compounds, 0.89% hits;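 active = inhibition above the mean of all tested compounds plus 3 SD, cutoff set per screening run, cut at about 7.5% in these data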;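 also: red hydrolysis product quenches plate fluorescence so inhibitors raise well fluorescence; 0% = enzyme with DMSO and 100% = DMSO without enzyme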
# PAFAH1B3 FP inh: inhibitors of human PAFAH1B3 | Q15102 | recombinant PAFAH1B3, FP-rhodamine probe, fluorescence polarization | inhibition, % at 3.39 µM | 340,000 compounds, 0.28% hits;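 active = inhibition above the screen-wide average of all tested compounds plus 3 SD, cut at about 25% in these data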;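 also: 0% = enzyme with DMSO only and 100% = wells lacking PAFAH1B3 protein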
# PAFAH1B2 FP inh: PAFAH1B2 (human) inhibition. AID 492953. recombinant PAFAH1B2, FP-rhodamine activity probe, fluorescence polarization. P68402. inhibition, % at 3.39 µM. 340,000 compounds, 1.2% hits;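 active = inhibition above the mean of all tested compounds plus 3 SD, cut at about 24% in these data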;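 also: 0% = enzyme with DMSO and 100% = wells lacking PAFAH1B2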
# Target sequence (P68402 whole entry, looked up): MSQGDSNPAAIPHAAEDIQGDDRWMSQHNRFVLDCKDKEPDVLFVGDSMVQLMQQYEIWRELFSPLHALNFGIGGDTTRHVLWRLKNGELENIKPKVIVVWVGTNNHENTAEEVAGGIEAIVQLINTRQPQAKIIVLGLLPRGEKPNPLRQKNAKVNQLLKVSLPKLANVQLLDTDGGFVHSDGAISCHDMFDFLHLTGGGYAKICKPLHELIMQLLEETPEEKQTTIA
# VIM-2 confirm: VIM-2 inhibition, confirmation assay | 200 compounds, 73% hits | inhibition, % at 5.6 µM | shares compounds with IMP-1 inhibitor | purified VIM-2 enzyme, nitrocefin absorbance; in the data active = inhibition above about 8%;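 also: 0% = enzyme with vehicle and 100% = no enzyme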
# TEM-1 counter: blocks E. coli TEM-1 beta-lactamase, VIM-2 IMP-1 counter-screen | AID 2184 | shares compounds with IMP-1 inhibitor | 200 compounds, 50% hits | inhibition, % at 5.6 µM | nitrocefin absorbance inhibition; in the data active = inhibition above about 0.66%
# Target sequence (P62593 whole entry, looked up): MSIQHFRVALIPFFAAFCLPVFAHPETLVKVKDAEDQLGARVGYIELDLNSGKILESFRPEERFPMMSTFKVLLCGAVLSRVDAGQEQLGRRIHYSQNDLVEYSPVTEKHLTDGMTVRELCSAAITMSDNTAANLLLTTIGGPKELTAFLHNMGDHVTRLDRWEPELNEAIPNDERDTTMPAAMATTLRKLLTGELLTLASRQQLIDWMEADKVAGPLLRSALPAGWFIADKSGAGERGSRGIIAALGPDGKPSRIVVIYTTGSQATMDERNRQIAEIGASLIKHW
# IMP-1 inh conf: confirmation of P. aeruginosa IMP-1 metallo-beta-lactamase inhibitors | purified IMP-1 enzyme, absorbance substrate hydrolysis | shares compounds with IMP-1 inhibitor | inhibition, % at 5.6 µM | 200 compounds, 60% hits | AID 2189; in the data active = inhibition above about 4.9%;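 also: 0% = enzyme with vehicle and 100% = vehicle without enzyme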
# pPAFAH confirm: confirmation of human plasma PAF acetylhydrolase (pPAFAH) inhibitors | recombinant pPAFAH, FP-Rh probe fluorescence polarization | shares compounds with pPAFAH inh | inhibition, % at 3.39 µM | 2,300 compounds, 72% hits;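 active = mean inhibition of the triplicate above the hit cutoff set for the earlier primary screen, cut at about 25% in these data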;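 also: 0% = enzyme with DMSO and 100% = wells lacking pPAFAH enzyme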
# PAFAH2 confirm: PAFAH2 (human) inhibition, confirmed; shares compounds with PAFAH2 inh; inhibition, % at 3.39 µM; recombinant PAFAH2, FP-rhodamine activity probe, fluorescence polarization; 2,300 compounds, 65% hits;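 active = mean inhibition over three repeats above a set limit taken from the earlier primary screen, cut at about 30% in these data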;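 also: inhibitor blocks binding of rhodamine activity probe so polarization falls; 0% = enzyme with DMSO and 100% = wells lacking PAFAH2 protein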
# * = called active by the depositor; · = not tested or not shown.
SMILES,pPAFAH inh,IMP-1 inhibitor,PAFAH2 inh,VIM-2 inh,PAFAH1B3 FP inh,PAFAH1B2 FP inh,VIM-2 confirm,TEM-1 counter,IMP-1 inh conf,pPAFAH confirm,others
CC(=O)Oc1cc2cccc(OC(C)=O)c(=O)c2c(OC(C)=O)c1OC(C)=O,91*,8.9*,88*,7,46*,45*,2,-3,-2,34*,
CCOC(=O)c1c(C)n(-c2ccc(C)cc2)c2c(C(C(C)=O)C(=O)O)c(Br)c(O)c(O)c12 (configuration not stated),18,5.4*,81*,7,-5,-3,-1,-5,-4,·,PAFAH2 confirm=75*
CCNc1ccc(Br)cc(C(=O)/C=C/c2c(Cl)cccc2Cl)c1=O,44*,6.0*,36*,8.3*,6,1,4,-1,-1,28*,
O=c1ccc2c(-c3ccccc3)c3ccc(O)cc3oc-2c1,53*,84*,60*,81*,39*,47*,101*,152*,96*,47*,
O=C(COC(=O)C1CC2C=CC1C2)NCCc1ccccc1 (configuration not stated),1,1,3,2,9,2,·,·,·,·,
CSc1cccc(NC(=O)COC(=O)C2CCN(S(=O)(=O)c3ccccc3)CC2)c1,5,·,3,·,-6,2,·,·,·,·,
COc1ccc(-n2c(C)cc(/C=C3\C(=N)N4N=C(CC(=O)N5CCOCC5)SC4=NC3=O)c2C)cc1,8,1,-4,0,8,1,·,·,·,·,
O=C(NN=Cc1ccc(F)cc1)c1ccccc1NS(=O)(=O)c1cccs1,19,·,15,·,7,5,·,·,·,·,
CC(CCc1ccccc1)NC(=O)COC(=O)c1ccccc1Br (configuration not stated),2,-3,27,-2,9,10,·,·,·,·,
CCCCn1c(=O)[nH]c2nc3cc(N)ccc3nc2c1=O,37*,17*,27,19*,4,14,22*,31*,18*,14,
CCN(CC)C(=O)C1c2ccccc2Oc2ccccc21,39*,17*,7,18*,16,4,2,1.6*,1,-1,
CCc1cc(=O)oc2cc(C)c(CN3CCCC(C)C3)c(O)c12 (configuration not stated),52*,16*,8,8.4*,6,-3,10*,-3,1,13,
CCCCNc1c2c3c(cccc3n(C)c1=O)C(=O)c1ccccc1-2,43*,28*,75*,23*,63*,53*,34*,53*,28*,48*,
Cc1ccc(S(=O)(=O)c2cc(Nc3ccccc3)ccc2O)cc1,19,·,18,·,-1,4,·,·,·,·,
CC(=O)Oc1ccc2c(c1)Oc1cc(OC(C)=O)ccc1C21OC(=O)c2ccccc21,99*,140*,124*,143*,129*,110*,14*,3.3*,4.7*,90*,
O=C(C[C@@H]1C/C=C\C[C@H](Cc2ccc(F)cc2)C(=O)OC[C@@H](Cc2c[nH]c3ccccc23)NC1=O)NCCO,2,·,3,·,14,5,·,·,·,·,
O=C(Cn1[nH]c(=O)c2ccccc2c1=O)NC1CCCCCC1,2,-3,4,-4,5,2,·,·,·,·,
NC(=O)c1ccc(NC(=O)COC(=O)/C=C/c2cccs2)cc1,-1,-5,17,-3,6,1,·,·,·,·,
CCN(CC)Cc1nc2c(c(=O)[nH]1)C(CC)(CC)Cc1ccccc1-2,-5,-1,-6,-1,4,1,·,·,·,·,
CCNc1c2c3c(cccc3n(C)c1=O)C(=O)c1ccccc1-2,53*,23*,·,22*,·,·,60*,69*,41*,45*,
CC(=O)Nc1ccc(S(=O)(=O)NCCC(=O)OCC(=O)c2cc(C)ccc2C)cc1,·,·,3,·,3,-4,·,·,·,·,

# Source: PubChem BioAssay (The Scripps Research Institute Molecular Screening Center)
